The test system of test [1] is S. aureus biofilms (UAMS-1). The test can be described thus: Biofilm killing assay. Particulars: 10 times the MIC, 24 hours, compared with the control. In kind it is cell-based. The method in brief:
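Overnight stationary UAMS-1 culture diluted 1:20 in BHI broth and grown 24 h at 37 °C in tissue-culture-treated 96-well plates. Wells PBS-washed twice, then exposed to test compound in fresh medium for 24 h. Washed again, biofilms disrupted by sonication in PBS, serially diluted, and spotted on BHI agar overnight at 37 °C for cfu counts. One-way ANOVA with Dunnett's test.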

For test [2], the target named is T1, S. aureus ClpP (caseinolytic protease) (S. aureus NCTC 8325), Q2G036.
T1 chain: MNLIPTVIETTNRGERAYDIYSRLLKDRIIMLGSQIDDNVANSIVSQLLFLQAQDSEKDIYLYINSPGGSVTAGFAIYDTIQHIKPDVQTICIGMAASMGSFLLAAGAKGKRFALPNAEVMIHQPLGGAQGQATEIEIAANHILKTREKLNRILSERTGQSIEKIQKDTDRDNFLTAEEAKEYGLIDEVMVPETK
The test can be described thus: AUC. Particulars: remark: other sources report otherwise.

Test [3] concerns the target T1, S. aureus ClpP (caseinolytic protease) …. The test can be described thus: crystal structure. Particulars: remark: other sources report otherwise.

Several values for one entry are separate records, joined by “and”; a condition that tells them apart may be missing. Identical values can stand only once.

Broadly, the stoichiometry N is the number of molecules, sites or subunits per partner or assembly.

For `CO[C@H]1/C=C/O[C@@]2(C)Oc3c(C)c(O)c4c(O)c(c(/C=N/N5CCN(C)CC5)c(O)c4c3C2=O)NC(=O)/C(C)=C\C=C\[C@H](C)[C@H](O)[C@@H](C)[C@@H](O)[C@@H](C)[C@H](OC(C)=O)[C@@H]1C` [rifampin], the “reduction in growth of mature S. aureus biofilms” value in test [1] is “limited reduction”.

B1: S. aureus ClpP (caseinolytic protease), Q2G036 1-195 (enzyme)
chain: T1 chain
For the molecule B1, the stoichiometry N is 14 and 7 in test [2]; 14 in test [3].

(Values after PMC6916429 (ACS infectious diseases, 2019).)
